Cneo AK release: Cryptococcus neoformans cell lysis inducers, primary screen, AK release luminescence, single concentration | 0.2% of 360,000 active | C. neoformans lysis, adenylate kinase release luminescence, 4 h; normalised: neutral wells 0, clomiphene wells 100 | AID 651654, 2012 | lysis activity, % at 15 µM;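 active = mean lysis activity across replicates of at least 80%, whatever share of replicates individually reach that level; inactive = mean lysis activity below 80%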
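Material – Cryptococcus neoformans yeast cells · Quantity – 5 × 10^6 yeast cells/mL · Buffer or medium – YPD medium · Compound – single dose · Timing – 4 h static compound exposure, 37 °C, read 1 h post-reagent · Signal – adenylate kinase release luminescence · Read-out basis – lysis from increased AK signal · Benchmarks – Clomiphene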
rRNA inh HTS: reduced GFP signal of wild-type E. coli, primary screen, bacterial rRNA inhibitor project, GFP/RFP fluorescence, OD600, single point | E. coli WT GFP vs humanized-ribosome RFP mutants, 24 h; stronger effect = lower value; DMSO median 0, no signal -100 | GFP signal change (wild-type ribosome), % (concentration not given with the values) | 1.6% of 350,000 active;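 active = significant combined selectivity score with lowered wild-type GFP, culture density cut under 30%, mutant RFP and density less affected; inactive = any of these conditions unmet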
PfHsp90 yeast 2: growth inhibition of PfHsp90-expressing yeast, primary screen, antimalarial PfHsp90 inhibitor project, S. cerevisiae, BacTiter-Glo luminescence, single point, set 2; BacTiter-Glo ATP, 48 h; yeast lacking PDR1 and PDR3 efflux regulators; inhibition, % at 9.4 µM; 0.32% of 310,000 active;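 active = every replicate shows inhibition above about 80%, whatever the replicate mean, limit read from the data; inconclusive = mean inhibition reaches the set limit but some replicate falls short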;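 also: 0% = DMSO neutral controls and 100% = 20 µM radicicol positive controls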
DENV2 CPE: inhibitors of DENV2 cytopathic effect, primary screen, cell-based, plate reader, single concentration; DENV2-infected cells, cytopathic effect rescue; CPE inhibition, % at 9.99 µM; 1.7% of 350,000 active; in the data active = CPE inhibition above about 20%, passing the limit was not always enough; inconclusive = no clear call, values can overlap the other calls; tested in BHK-21 cells;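 also: 0% = median of neutral control wells and 100% = median of positive control wells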
S100A4 inh HTS: inhibitors of S100A4-myosin IIA peptide binding, primary screen, biochemical, fluorescence polarization, TAMRA-MyoIIA peptide. Protein S100-A4 (Homo sapiens), P26447. 0.14% of 360,000 active. AID 652163, 2013. inhibition, % at 10.7 µM;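 active = mean inhibition of at least 70% across replicates, with every replicate also reaching that level; inconclusive = mean inhibition reaches 70% but some replicates fall short; inactive = mean inhibition below 70%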
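Material: S100A4 monomer (human). Medium: Calcium-containing HEPES buffer, pH 7.2. Probe or stimulus: labelled myosin peptide probe, 5 nM. Compound dosing: one concentration per compound. Timing: polarization read 5 min after assay mix addition, stable 5–60 min. Benchmarks: DMSO as neutral control, TFP as positive control.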
AF4-AF9 inh: inhibitors of AF4 peptide binding to AF9, primary screen, biochemical, AlphaScreen, biotin-AF4 peptide, FLAG-AF9, single point. Protein AF-9 (Homo sapiens), P42568. inhibition, % at 10 µM. 0.47% of 350,000 active. AID 651704, 2012;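 active = every replicate reaching a set inhibition limit, whatever the replicate mean, cut at about 25% in these data; inconclusive = mean inhibition reaches that limit but some replicates miss it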;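 also: 0% = plate neutral control median and 100% = total signal loss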
Target sequence (P42568 whole entry, looked up): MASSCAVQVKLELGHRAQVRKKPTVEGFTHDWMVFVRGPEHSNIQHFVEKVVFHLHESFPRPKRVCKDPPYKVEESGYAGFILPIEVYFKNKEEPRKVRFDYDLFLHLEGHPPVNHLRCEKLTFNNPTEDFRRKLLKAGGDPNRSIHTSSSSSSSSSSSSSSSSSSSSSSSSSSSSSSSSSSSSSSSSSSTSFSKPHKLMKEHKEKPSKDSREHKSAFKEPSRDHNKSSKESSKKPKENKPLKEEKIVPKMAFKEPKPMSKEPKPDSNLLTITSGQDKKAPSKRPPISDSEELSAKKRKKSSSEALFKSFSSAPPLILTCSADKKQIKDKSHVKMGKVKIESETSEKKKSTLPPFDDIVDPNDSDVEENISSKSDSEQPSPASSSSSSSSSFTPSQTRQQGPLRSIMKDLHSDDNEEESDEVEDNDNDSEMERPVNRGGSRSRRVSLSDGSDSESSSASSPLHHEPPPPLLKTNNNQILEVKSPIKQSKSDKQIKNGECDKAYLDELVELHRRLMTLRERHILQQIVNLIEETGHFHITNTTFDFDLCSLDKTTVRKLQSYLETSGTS
Active calls of the source: *; ? = inconclusive; · = not tested or not shown. Most compounds without a hit are left out; they make up all but 3.2% or so of the library.

SMILES	Cneo AK release	rRNA inh HTS	PfHsp90 yeast 2	DENV2 CPE	S100A4 inh HTS	AF4-AF9 inh
COC(=O)CCC(=O)OC1(C)C(=O)C2=CN(Cc3ccc(OC)cc3)C(c3ccc(OC)cc3)=CC2=C(Br)C1=O (configuration not stated)	1	0	-1	23*	-3	·
COc1ccc(CC(=O)NNC(=S)Nc2ccccc2)cc1Cl	·	-27*	·	-2	-3	-1
Cc1cccc2cc(CN(CC3CCCO3)S(=O)(=O)c3ccccc3)c(=O)[nH]c12 (configuration not stated)	1	-24*	1	1	0	2
CCCNC(=O)N1C[C@@H](O)COC[C@H]2O[C@H](CC(=O)NCc3ccc(Cl)c(Cl)c3)CC[C@@H]21	1	-2	·	?	-5	-3
O=C(C[C@@H]1C[C@@H]2c3cc(NC(=O)c4cccnc4)ccc3O[C@@H]2[C@@H](CO)O1)NCCN1CCCCC1	-4	1	·	-4	1	-9
C[C@@H]1CCCCO[C@H](CN(C)C(=O)CCCN(C)C)[C@H](C)CN([C@@H](C)CO)C(=O)c2cc(NC(=O)c3ccccc3)ccc2O1	2	0	·	10	0	-5
O=C(O)c1cccc2c1-c1ccccc1/C2=N\Nc1ccccc1	-4	-39*	8	3	-3	2
O=C(Cn1cccn1)N1CCCC(Nc2ccc(F)c(F)c2)C1 (configuration not stated)	1	5	-28	27*	-6	-1
CNC[C@@H]1Oc2ccc(NS(=O)(=O)c3cccs3)cc2C(=O)N([C@H](C)CO)C[C@H]1C	-17	-1	·	-1	-5	-5
O=C(O)c1cc(NN=C2c3ccccc3-c3ccccc32)ccc1Cl	-1	-48	-16	5	-1	-1
Cc1ccc(S(=O)(=O)N(C)C[C@H]2Oc3ccc(NC(=O)CCC(F)(F)F)cc3C(=O)N([C@H](C)CO)C[C@@H]2C)cc1	46	-4	·	29*	10	-1
Cn1nc(C(F)(F)F)c2cc(C(=O)Nc3ccc(F)cc3)sc21	·	1	5	-1	7	-4
CNC[C@@H]1Oc2cc(C#CCC(C)C)ccc2S(=O)(=O)N([C@H](C)CO)C[C@H]1C	13	1	·	19	-43	7
O=[N+]([O-])c1ccc(/C=N/N2CCCCC2)cc1	-3	8	-5	33*	0	-7
COc1ccc(-n2cc(-c3ccc(OC(F)F)cc3)[n+]3c2CCCCC3)cc1	·	-2	5	·	-7	0
Clc1cc(Br)ccc1OCCOCCN1CCCC1	3	9	31	25*	-2	-2
